Results on nine compounds are retold here after ChEMBL document CHEMBL1142866, “Synthesis and preliminary evaluation of 18F- or 11C-labeled bicyclic nucleoside analogues as potential probes for imaging varicella-zoster virus thymidine kinase gene expression using positron emission tomography” (J Med Chem, 2007).

The source made the active and inactive calls. The rule behind the calls is not given here.

In data set [1] the test system is OST. The experiment in a line: Cytostatic activity against OST TK-/HSV1 TK+ cells at 1.8 uM. The data set is classed as functional, cell-based. To be noted: Homo sapiens, tested as the 18F-labelled form. In short, it runs like this: (§1)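 OST TK- control cells and OST TK- cells expressing HSV-1 TK or VZV TK were cultured 5 days with graded compound concentrations. Cells were then trypsinized and counted on a Coulter counter. CC50 is the concentration in µM that reduces cell number by 50%.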

Data set [2] is described as follows: Inhibition of recombinant VZV TK assessed as [CH3-H3]dThd phosphorylation. Set-up: species or system Human alphaherpesvirus 3. Put shortly:
(§2)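 Purified recombinant VZV TK (7.75 ng), HSV-1 TK (226 ng) or cytosolic TK-1 (455 ng). Buffer: 50 mM Tris-HCl pH 8.0, 2.5 mM MgCl2, 10 mM DTT, 2.5 mM ATP, 1.0 mg/mL BSA, 10 mM NaF, 1 µM [CH3-3H]dThd final. Incubated 30 min at 37 °C (linear range) with graded compound concentrations. Product caught on DE-81 disks, washed, scintillation-counted. IC50 is 50% inhibition of dThd phosphorylation.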

The target in another data set is T1, Thymidine kinase (Human alphaherpesvirus 1, UniProt Q9QNF7).
T1 sequence (Q9QNF7 whole entry): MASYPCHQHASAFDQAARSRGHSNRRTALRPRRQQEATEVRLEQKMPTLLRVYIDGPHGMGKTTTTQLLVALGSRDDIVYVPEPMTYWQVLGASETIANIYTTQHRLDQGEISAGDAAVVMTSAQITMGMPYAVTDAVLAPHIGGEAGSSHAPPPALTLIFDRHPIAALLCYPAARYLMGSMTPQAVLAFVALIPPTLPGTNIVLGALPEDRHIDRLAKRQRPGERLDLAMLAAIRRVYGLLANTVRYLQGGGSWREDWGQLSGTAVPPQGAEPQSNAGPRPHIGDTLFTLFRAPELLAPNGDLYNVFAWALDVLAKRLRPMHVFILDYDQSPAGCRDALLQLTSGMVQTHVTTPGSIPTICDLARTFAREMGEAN
The experiment in a line: Inhibition of recombinant HSV-1 TK assessed as [CH3-H3]dThd phosphorylation. Put shortly: as §2

Data set [3] concerns the target T2, Thymidine kinase, cytosolic (Homo sapiens, UniProt P04183).
T2 sequence (P04183 whole entry): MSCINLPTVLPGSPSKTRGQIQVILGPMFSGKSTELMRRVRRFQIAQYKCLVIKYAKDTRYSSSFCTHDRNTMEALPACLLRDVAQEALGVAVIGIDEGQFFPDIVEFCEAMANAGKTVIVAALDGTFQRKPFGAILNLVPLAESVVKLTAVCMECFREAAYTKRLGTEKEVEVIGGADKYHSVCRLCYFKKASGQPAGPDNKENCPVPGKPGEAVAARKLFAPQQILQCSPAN
The experiment in a line: Inhibition of recombinant cytosolic TK-1 assessed as [CH3-H3]dThd phosphorylation. Put shortly:
as §2

For data set [4], the system named is OST. The experiment in a line: Cytostatic activity against OST TK-/HSV1 TK+ cells at 0.038 uM. In kind it is functional, cell-based. To be noted: Homo sapiens. Put shortly:
as §1

Data set [5] concerns OST. The experiment in a line: Cytotoxicity against OST cells expressing VZV TK. In kind it is cell-based. The following applies: human. Put shortly:
as §1

Data set [6] relates to OST. The experiment in a line: Cytotoxicity against OST cells expressing HSV1 TK. In kind it is cell-based. The following applies: human. Put shortly:
as §1

On to `Nc1nc(=O)c2ncn(CCC(CO)CF)c2[nH]1` (configuration not stated), for which, in the data set with OST [1], the outcome was Active. Further, in data set [2], the IC50 (in general, the midpoint of a concentration-inhibition curve) was > 50 µM.

As to `O=c1nc2oc(-c3ccccc3F)cc2cn1C1C[C@H](O)[C@@H](CO)O1` (some centres not stated), the IC50 in data set [2] is 0.28 µM; on Thymidine kinase, > 500 µM; in data set [3], > 500 µM.

In the case of `Nc1nc(O)c2ncn(CCC(CO)CO)c2n1` [PENCICLOVIR], the result in the data set on OST [4] was Active. The concentration for half-maximal inhibition (IC50) in data set [2] was > 50 µM.

Regarding `Nc1nc2c(ncn2CCC(CO)CF)c(=O)[nH]1` (configuration not stated), on Thymidine kinase, the IC50 was determined as 9 µM.

On to `O=c1nc2oc(-c3cccc(O)c3)cc2cn1[C@H]1C[C@H](O)[C@@H](CO)O1`, for which the IC50 in data set [2] is 2.6 µM; at Thymidine kinase, > 500 µM; in data set [3] it was > 500 µM. In addition, the Activity result in the data set with OST [5] and in the data set on OST [6] was “Not Active” throughout.

With `O=c1nc2oc(-c3cccc(OCCF)c3)cc2cn1[C@H]1C[C@H](O)[C@@H](CO)O1`, the results for the IC50 (in data set [2]; on Thymidine kinase; in data set [3]) were 53 µM, > 500 µM and > 500 µM, respectively. Besides, the Activity result in the data set with OST [5] and in the data set on OST [6] was “Not Active” throughout.

Consider `O=c1nc2oc(-c3ccc(F)cc3)cc2cn1[C@H]1C[C@H](O)[C@@H](CO)O1`, for which the IC50 in data set [2] is 0.18 µM; at Thymidine kinase, > 500 µM; in data set [3], > 500 µM.

Consider `Nc1nc2c(ncn2CCC(CO)CO)c(=O)[nH]1` [PENCICLOVIR], for which the half-inhibitory concentration (IC50) at Thymidine kinase was determined as 11 µM.

For the compound `COc1cccc(-c2cc3cn([C@H]4C[C@H](O)[C@@H](CO)O4)c(=O)nc3o2)c1`, the IC50 in data set [2] is 4.8 µM; at Thymidine kinase, > 500 µM; in data set [3] it was > 500 µM. Moreover, the Activity result with OST [5] and in the data set on OST [6] was “Not Active” throughout.
